Laboratory results taken from ChEMBL document CHEMBL1147012 (Bioorg Med Chem Lett, 2006).
The source made the active and inactive calls. The rule behind the calls is not given here.

Assays:
Tubulin = assay: Inhibition of microtubule polymerization; format: functional, Homo sapiens
Summary of the method: (§1)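 Microtubule polymerization assay run with a fixed, short incubation time.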

PC-3 = assay: Cytotoxicity against human PC3 cell line; format: functional, cell-based
Tubulin (Homo sapiens) [1] = molecular target: T1, Tubulin (Homo sapiens) (UniProt P68371+Q9H4B7+P0DPH7+P68366+Q13509+Q71U36+P04350+Q3ZCM7+P07437+P68363+Q9BQE3+Q6PEY2+Q13885+Q9BVA1+Q9BUF5); assay: Inhibition of microtubule polymerization up to 150 uM
Tubulin (Homo sapiens) [2] = molecular target: T1, Tubulin (Homo sapiens); assay: Inhibition of microtubule polymerization up to 150 uM; format: functional; summary of the method: as §1

| Structure (SMILES) | IC50 (Tubulin) [nM] | IC50 (PC-3) [nM] | Activity (Tubulin (Homo sapiens) [1]) | Activity (Tubulin (Homo sapiens) [2]) |
| --- | --- | --- | --- | --- |
| COc1cc2c(c(OC)c1OC)-c1ccc(OC)c(=O)cc1[C@@H](NS(=O)(=O)c1ccc([N+](=O)[O-])cc1[N+](=O)[O-])CC2 | 9700 | 50 | – | – |
| CCN[C@H]1CCc2cc(OC)c(OC)c(OC)c2-c2ccc(=O)c(OC)cc21 | – | 1720 | inactive | – |
| COc1cc2c(c(OC)c1OC)-c1ccc(=O)c(OC)cc1[C@@H](NS(=O)(=O)c1ccccc1[N+](=O)[O-])CC2 | 58000 | 905 | – | – |
| COc1cc2c(c(OC)c1OC)-c1ccc(=O)c(OC)cc1[C@@H](NC(C)=O)CC2 [ISOCOLCHICINE] | – | 4600 | – | – |
| COc1cc2c(c(OC)c1OC)-c1ccc(=O)c(OC)cc1[C@@H](NCC(C)=O)CC2 | 68000 | 93 | – | – |
| CCN[C@H]1CCc2cc(OC)c(OC)c(OC)c2-c2ccc(OC)c(=O)cc21 | – | 17.6 | – | – |
| COc1cc2c(c(OC)c1OC)-c1ccc(OC)c(=O)cc1[C@@H](Nc1ccc([N+](=O)[O-])cc1[N+](=O)[O-])CC2 | 4600 | 9 | – | – |
| COc1cc2c(c(OC)c1OC)-c1ccc(OC)c(=O)cc1[C@@H](NCC(C)=O)CC2 | – | 7.6 | – | – |
| COc1cc2c(c(OC)c1OC)-c1ccc(OC)c(=O)cc1[C@@H](NS(=O)(=O)c1ccccc1[N+](=O)[O-])CC2 | 5600 | 19.8 | – | – |
| COc1cc2c(c(OC)c1OC)-c1ccc(=O)c(OC)cc1[C@@H](Nc1ccc([N+](=O)[O-])cc1[N+](=O)[O-])CC2 | – | 5700 | – | – |
| COc1cc2c(c(OC)c1OC)-c1ccc(=O)c(OC)cc1[C@@H](NS(=O)(=O)c1ccc([N+](=O)[O-])cc1[N+](=O)[O-])CC2 | 59000 | 10200 | – | – |
| COc1cc2c(c(OC)c1OC)-c1ccc(=O)c(OC)cc1[C@@H](/N=C(/C)S)CC2 | – | 1750 | – | inactive |
| COc1cc2c(c(OC)c1OC)-c1ccc(OC)c(=O)cc1[C@@H](/N=C(/C)S)CC2 | 2200 | 97.5 | – | – |
